From ChEMBL document CHEMBL1144880, “Identification of phenylisoxazolines as novel and viable antibacterial agents active against Gram-positive pathogens” (J Med Chem, 2003)
Converted amounts (≈) assume the structure as drawn. Values belong to the compound of their own block, whether it stands above or below them.

Experiments:
CYP1A2 [1] = target: T1, CYP1A2 (Homo sapiens, UniProt P05177); assay: Inhibition of heterologously expressed human Cytochrome P450 1A2 at 10 uM; type: ADME; design: scale not given: the % may be the effect or the level left; details: read-out: Control of P-450 marker
T1 sequence (P05177 whole entry): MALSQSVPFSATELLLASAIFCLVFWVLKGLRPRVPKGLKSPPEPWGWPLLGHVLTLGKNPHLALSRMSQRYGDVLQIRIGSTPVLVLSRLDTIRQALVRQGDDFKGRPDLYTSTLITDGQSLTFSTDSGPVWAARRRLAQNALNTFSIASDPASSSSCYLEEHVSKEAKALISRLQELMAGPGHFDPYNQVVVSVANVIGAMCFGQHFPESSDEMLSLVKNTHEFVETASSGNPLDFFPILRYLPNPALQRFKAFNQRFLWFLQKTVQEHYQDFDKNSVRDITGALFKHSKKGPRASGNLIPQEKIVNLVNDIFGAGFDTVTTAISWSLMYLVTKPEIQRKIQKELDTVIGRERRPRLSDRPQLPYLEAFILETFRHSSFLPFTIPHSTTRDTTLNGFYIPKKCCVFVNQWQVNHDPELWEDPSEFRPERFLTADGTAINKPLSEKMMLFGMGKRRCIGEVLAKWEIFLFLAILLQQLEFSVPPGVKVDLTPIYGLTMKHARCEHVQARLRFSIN
Outline: (§1)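 Human cDNA-expressed CYP1A2, 2C9, 2D6 and 3A4 microsomes incubated with compound at 10 or 100 µM plus CYP marker substrates. Marker metabolite formation quantified by HPLC with radiochemical detection and expressed as % of control, mean ± SD of triplicates.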

CYP3A4 [2] = target: T2, CYP3A4 (Homo sapiens, UniProt P08684); assay: Inhibition of heterologously expressed human Cytochrome P450 3A4 at 100 uM; type: ADME; design: scale not given: the % may be the effect or the level left; details: read-out: Control of P-450 marker; outline: as §1
T2 sequence (P08684 whole entry): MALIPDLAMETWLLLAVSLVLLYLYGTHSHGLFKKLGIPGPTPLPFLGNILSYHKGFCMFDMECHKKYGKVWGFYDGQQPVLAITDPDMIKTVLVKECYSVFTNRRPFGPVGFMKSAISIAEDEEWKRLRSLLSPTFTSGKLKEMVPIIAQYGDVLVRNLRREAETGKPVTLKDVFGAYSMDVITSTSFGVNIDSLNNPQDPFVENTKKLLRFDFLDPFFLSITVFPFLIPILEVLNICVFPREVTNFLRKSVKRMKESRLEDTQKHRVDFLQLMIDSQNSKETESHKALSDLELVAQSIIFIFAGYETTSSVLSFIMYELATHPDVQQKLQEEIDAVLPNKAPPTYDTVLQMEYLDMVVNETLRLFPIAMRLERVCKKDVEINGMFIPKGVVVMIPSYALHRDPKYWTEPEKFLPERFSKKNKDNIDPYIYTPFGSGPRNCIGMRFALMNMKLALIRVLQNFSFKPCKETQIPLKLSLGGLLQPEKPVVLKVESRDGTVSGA

[3] = test system: Staphylococcus epidermidis; assay: In vitro minimum inhibitory concentration (MIC) against Staphylococcus epidermidis UC12084; type: functional
Outline: (§2)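 MIC determined by standard broth microdilution, defined as the lowest drug concentration (µg/mL) inhibiting visible growth.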

CYP3A4 [4] = target: T2, CYP3A4; assay: Inhibition of heterologously expressed human Cytochrome P450 3A4 at 10 uM; type: ADME; design: scale not given: the % may be the effect or the level left; details: read-out: Control of P-450 marker; outline: as §1
[5] = Cmax value in Male Sprague-Dawley Rat at dose 8.98 (mg/kg iv); type: ADME, organism-based; design: dose 8.98 mg/kg, route intravenous; details: in vivo
Outline: (§3)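 Male Sprague-Dawley rats dosed intravenously or orally. Intact compound measured in plasma by HPLC-UV after protein-precipitation sample preparation. Half-life reported as harmonic mean apparent terminal disposition half-life. Bioavailability is absolute oral bioavailability. Some comparator values are archival data.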

[6] = Cmax value in Male Sprague-Dawley Rat at dose 48.9 (mg/kg po); type: ADME, organism-based; design: dose 48.9 mg/kg, route oral; details: in vivo; outline: as §3
Staphylococcus aureus [7] = assay: In vitro minimum inhibitory concentration (MIC) against Staphylococcus aureus UC9213; type: functional; outline: as §2
[8] = Harmonic mean apparent terminal disposition half-life [t1/2beta (h)] in Male Sprague-Dawley Rat at dose 8.98 (mg/kg iv); type: ADME, organism-based; details: in vivo, read-out: T1/2 beta (converted); outline: as §3
[9] = Harmonic mean apparent terminal disposition half-life [t1/2beta (h)] in Male Sprague-Dawley Rat at dose 48.9 (mg/kg po); type: ADME, organism-based; details: in vivo, read-out: T1/2 beta (converted); outline: as §3
CYP2C9 [10] = target: T3, CYP2C9 (Homo sapiens, UniProt P11712); assay: Inhibition of heterologously expressed human Cytochrome P450 2C9 at 10 uM; type: ADME; design: scale not given: the % may be the effect or the level left; details: read-out: Control of P-450 marker; outline: as §1
T3 sequence (P11712 whole entry): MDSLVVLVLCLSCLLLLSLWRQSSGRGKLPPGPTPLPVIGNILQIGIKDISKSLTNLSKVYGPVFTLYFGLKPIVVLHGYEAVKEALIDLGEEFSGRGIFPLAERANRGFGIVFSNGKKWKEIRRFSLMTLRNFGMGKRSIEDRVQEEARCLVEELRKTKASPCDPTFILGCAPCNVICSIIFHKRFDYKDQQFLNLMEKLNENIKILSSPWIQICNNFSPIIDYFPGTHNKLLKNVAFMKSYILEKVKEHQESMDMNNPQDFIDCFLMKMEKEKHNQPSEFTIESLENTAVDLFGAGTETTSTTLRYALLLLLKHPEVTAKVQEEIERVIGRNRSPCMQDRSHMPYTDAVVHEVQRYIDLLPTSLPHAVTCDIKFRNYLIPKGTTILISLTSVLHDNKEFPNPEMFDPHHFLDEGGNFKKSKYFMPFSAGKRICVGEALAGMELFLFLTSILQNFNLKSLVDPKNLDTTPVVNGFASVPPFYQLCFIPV

Rattus norvegicus = species on record: Rattus norvegicus; assay: Compound was evaluated for metabolic stability via In vitro Rat 5E6 cell at 50 uM concentration; type: functional
Haemophilus influenzae = assay: In vitro minimum inhibitory concentration (MIC) against Haemophilus influenzae UC30063; type: functional; outline: as §2
[11] = Tmax value in Male Sprague-Dawley Rat at dose 48.9 (mg/kg po) [tmax (h)]; type: ADME, organism-based; details: in vivo; outline: as §3
[12] = Absolute oral bioavailability in Male Sprague-Dawley Rat (8.98 mg/kg iv); type: ADME, organism-based; details: in vivo; outline: as §3
Enterococcus faecalis = assay: In vitro minimum inhibitory concentration (MIC) against Enterococcus faecalis UC9217; type: functional; outline: as §2
[13] = Volume distribution in Male Sprague-Dawley Rat (8.98 mg/kg iv); type: ADME, organism-based; details: in vivo, read-out: Vss
Outline: (§4)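 Male Sprague-Dawley rats given the compound intravenously. Intact compound in plasma was measured by HPLC-UV after protein-precipitation sample preparation.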

CYP2D6 [14] = target: T4, CYP2D6 (Homo sapiens, UniProt P10635); assay: Inhibition of heterologously expressed human Cytochrome P450 2D6 at 10 uM; type: ADME; design: scale not given: the % may be the effect or the level left; details: read-out: Control of P-450 marker; outline: as §1
T4 sequence (P10635 whole entry): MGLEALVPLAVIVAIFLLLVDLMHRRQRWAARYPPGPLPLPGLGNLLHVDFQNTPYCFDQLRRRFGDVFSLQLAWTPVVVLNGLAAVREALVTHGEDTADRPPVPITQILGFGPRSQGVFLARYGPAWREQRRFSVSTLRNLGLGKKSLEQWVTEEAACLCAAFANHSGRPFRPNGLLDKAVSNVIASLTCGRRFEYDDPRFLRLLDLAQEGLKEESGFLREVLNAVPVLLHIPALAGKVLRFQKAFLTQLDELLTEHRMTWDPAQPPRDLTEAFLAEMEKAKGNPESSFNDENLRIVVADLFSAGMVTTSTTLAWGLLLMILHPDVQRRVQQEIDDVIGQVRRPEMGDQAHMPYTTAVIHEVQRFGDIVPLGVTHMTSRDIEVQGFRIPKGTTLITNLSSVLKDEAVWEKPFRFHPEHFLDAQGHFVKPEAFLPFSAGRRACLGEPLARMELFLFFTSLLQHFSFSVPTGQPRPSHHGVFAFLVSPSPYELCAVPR

Mus musculus = assay: In Vivo effective dose required for antibacterial activity in a systemic mouse infection model (SMIM) upon oral administration against Staphylococcus aureus UC9213; type: functional
Outline: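 Compound was given orally at 1 and 5 h after infection. Deaths were monitored for at least 6 days, and ED50 (dose curing 50% of mice) was calculated by probit analysis.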

Escherichia coli = assay: In vitro minimum inhibitory concentration (MIC) against Escherichia coli UC6674; type: functional; outline: as §2
CYP1A2 [15] = target: T1, CYP1A2; assay: Inhibition of heterologously expressed human Cytochrome P450 1A2 at 100 uM; type: ADME; design: scale not given: the % may be the effect or the level left; details: read-out: Control of P-450 marker; outline: as §1
[16] = Plasma clearance in Male Sprague-Dawley Rat (8.98 mg/kg iv); type: ADME, organism-based; outline: as §3
Staphylococcus aureus [17] = assay: In vitro minimum inhibitory concentration (MIC) against Staphylococcus aureus UC12673; type: functional; outline: as §2
[18] = Plasma clearance in Male Sprague-Dawley Rat (48.9 mg/kg po); type: ADME, organism-based; outline: as §3
Homo sapiens = species on record: Homo sapiens; assay: Compound was evaluated for metabolic stability via In vitro Human 5E6 cell at 25 uM concentration; type: functional
Streptococcus pneumoniae = assay: In vitro minimum inhibitory concentration (MIC) against Streptococcus pneumoniae UC9912; type: functional; outline: as §2
Moraxella catarrhalis = assay: In vitro minimum inhibitory concentration (MIC) against Moraxella catarrhalis UC30610; type: functional; outline: as §2
CYP2C9 [19] = target: T3, CYP2C9; assay: Inhibition of heterologously expressed human Cytochrome P450 2C9 at 100 uM; type: ADME; design: scale not given: the % may be the effect or the level left; details: read-out: Control of P-450 marker; outline: as §1
CYP2D6 [20] = target: T4, CYP2D6; assay: Inhibition of heterologously expressed human Cytochrome P450 2D6 at 100 uM; type: ADME; design: scale not given: the % may be the effect or the level left; details: read-out: Control of P-450 marker; outline: as §1
[21] = Absolute oral bioavailability in Male Sprague-Dawley Rat (48.9 mg/kg po); type: ADME, organism-based; details: in vivo; outline: as §3
[22] = Tmax value in Male Sprague-Dawley Rat at dose 25 (mg/kg po) [tmax (h)]; type: ADME, organism-based; details: in vivo; outline: as §3
[23] = Cmax value in Male Sprague-Dawley Rat at dose 25 (mg/kg po); type: ADME, organism-based; design: dose 25 mg/kg, route oral; details: in vivo; outline: as §3
[24] = Oral bioavailability in rat (Sprague-Dawley) (male) (dose 10 mg/kg i.v.); type: ADME, organism-based; details: in vivo; outline: as §3
[25] = Harmonic mean apparent terminal disposition half-life [t1/2beta (h)] in Male Sprague-Dawley Rat at dose 10 (mg/kg iv); type: ADME, organism-based; details: in vivo, read-out: T1/2 beta (converted); outline: as §3
[26] = Plasma clearance in Male Sprague-Dawley Rat (10 mg/kg iv); type: ADME, organism-based; outline: as §3
[27] = Oral bioavailability in rat (Sprague-Dawley) (male) (dose 25 mg/kg p.o.); type: ADME, organism-based; details: in vivo; outline: as §3
[28] = Volume distribution in Male Sprague-Dawley Rat (10 mg/kg iv); type: ADME, organism-based; details: in vivo, read-out: Vss; outline: as §4
[29] = Cmax value in Male Sprague-Dawley Rat at dose 10 (mg/kg iv); type: ADME, organism-based; design: dose 10 mg/kg, route intravenous; details: in vivo; outline: as §3

activity at 10 µM (CYP1A2 [1]): 100%
activity at 100 µM (CYP3A4 [2]): 92.1%
MIC [3]: 2 µg/mL (≈ 6.22 µM)
activity at 10 µM (CYP3A4 [4]): 88.9%
Cmax [5]: 17700 ng/mL
Cmax [6]: 12200 ng/mL
MIC (Staphylococcus aureus [7]): 4 µg/mL (≈ 12.4 µM)
half-life [8]: 28.2 min
half-life [9]: 36 min
activity at 10 µM (CYP2C9 [10]): 92.1%
MIC (Haemophilus influenzae): > 16 µg/mL
Tmax [11]: 192 min
bioavailability [12]: 100%
MIC (Enterococcus faecalis): 8 µg/mL (≈ 24.9 µM)
Vd [13]: 0.6 L/kg
activity at 10 µM (CYP2D6 [14]): 101%
MIC (Escherichia coli): > 16 µg/mL
activity at 100 µM (CYP1A2 [15]): 102%
clearance [16]: 12.4 mL/min/kg
MIC (Staphylococcus aureus [17]): 4 µg/mL (≈ 12.4 µM)
CL/F [18]: 8.6 mL/min/kg
MIC (Streptococcus pneumoniae): 1 µg/mL (≈ 3.11 µM)
MIC (Moraxella catarrhalis): 16 µg/mL (≈ 49.8 µM)
activity at 100 µM (CYP2C9 [19]): 95.8%
activity at 100 µM (CYP2D6 [20]): 103%
bioavailability [21]: 143%
Structure (SMILES): CC(=O)NC[C@H]1CC(c2ccc(N3CCOCC3)c(F)c2)=NO1
Remaining at 40 min (Rattus norvegicus): 87%
ED50 (Mus musculus): 16.5 mg/kg
Remaining at 40 min (Homo sapiens): 100%

Structure (SMILES): CC(=O)NC[C@H]1CN(c2ccc(N3CCOCC3)c(F)c2)C(=O)O1 [LINEZOLID]
MIC [3]: 1 µg/mL (≈ 2.96 µM)
Remaining at 40 min (Rattus norvegicus): 97%
MIC (Haemophilus influenzae): 16 µg/mL (≈ 47.4 µM)
MIC (Escherichia coli): > 32 µg/mL
MIC (Moraxella catarrhalis): 8 µg/mL (≈ 23.7 µM)
Tmax [22]: 18.6 min

Cmax [23]: 2260 ng/mL
F [24]: 100%
half-life [25]: 57.6 min
clearance [26]: 24.9 mL/min/kg
bioavailability [27]: 56%
Vd [28]: 0.99 L/kg
Cmax [29]: 20800 ng/mL
Tmax [22]: 79.8 min
Structure (SMILES): CC(=O)NC[C@H]1CN(c2ccc(N3CCN(C(=O)CO)CC3)c(F)c2)C(=O)O1 [EPEREZOLID]
Remaining at 40 min (Rattus norvegicus): 102%
